Screening results as filed in PubChem BioAssay.
Compounds with a hit are over-represented: about 2.7% of the library has one in this group of screens.
OX1R antag-1: antagonists of human orexin 1 receptor | O43613 | CHO/OX1R cells, Fluo-8 calcium fluorescence, orexin A | inhibition, % at 5 µM | 0.43% of 330,000 active | AID 434989;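 active = inhibition above its plate's threshold, mean inhibition of all tested compounds on the plate plus 3 SD, cut at about 37% in these data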;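 note: 0% = orexin A challenge wells and 100% = SB-334867-A antagonist wells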
CHO parental Ca: counter-screen: ATP calcium response change in parental CHO cells | 0.63% of 330,000 active | inhibition, % at 5.6 µM | parental CHO-K1, ATP-induced calcium, Fluo-8 fluorescence | AID 463079;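 active = inhibition above that plate's mean sample inhibition plus 3 SD, cut at about 26% in these data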;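 note: 0% = ATP-challenged DMSO wells and 100% = DMSO wells without ATP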
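test system = CHO parental line | reagent = ATP stimulus | measured by = intracellular calcium via Fluo-8 no-wash fluorescent dye | control set = ATP and no-ATP DMSO wells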
V1aR counter: counter-screen for oxytocin receptor agonists: human V1a receptor agonists; activation, % at 3 µM; CHO-V1R cells, Fluo-8 calcium fluorescence, agonist mode; 0% DMSO, 100% 3 nM vasopressin; P37288; 0.25% of 320,000 active;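 active = activation above the mean activation of all tested compounds plus 3 SD, per screening run, cut at about 20% in these data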;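 note: signal is peak over basal fluorescence ratio across a 100 second FLIPR read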
Target sequence (P37288 whole entry, looked up): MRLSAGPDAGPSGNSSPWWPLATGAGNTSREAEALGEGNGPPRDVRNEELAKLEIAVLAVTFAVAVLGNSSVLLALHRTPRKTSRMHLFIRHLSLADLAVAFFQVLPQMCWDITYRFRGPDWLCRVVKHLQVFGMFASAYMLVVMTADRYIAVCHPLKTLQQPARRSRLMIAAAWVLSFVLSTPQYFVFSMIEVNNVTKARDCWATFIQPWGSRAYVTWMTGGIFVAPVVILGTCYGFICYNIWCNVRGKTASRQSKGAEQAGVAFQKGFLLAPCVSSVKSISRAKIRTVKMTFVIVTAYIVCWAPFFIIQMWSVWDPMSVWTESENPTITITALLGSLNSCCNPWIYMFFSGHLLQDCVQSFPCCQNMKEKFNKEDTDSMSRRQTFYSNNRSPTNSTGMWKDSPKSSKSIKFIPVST
OXTR potentiate: potentiators of human oxytocin receptor | P30559 | CHO-OTR cells, Fluo-8 calcium fluorescence, potentiator mode; 0% = oxytocin EC15, 100% = EC100 | activation, % at 3 µM | 0.061% of 320,000 active | AID 2445;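 active = activation above that plate's cutoff, the mean activation of tested compounds plus 3 SD, cut at about 6.6% in these data, passing the limit was not always enough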;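 note: 100% uses oxytocin at 75 nM as the full agonist control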
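Measured by – Fluo-8 calcium dye fluorescence · Test system – human OTR in CHO cells · Dosing – one concentration, 3.0 µM compound · Controls – EC15 oxytocin alone as 0%, 75 nM oxytocin as 100% · Evaluation – normalized max/min fluorescence ratio, % activation · Timing – 6 min pre-incubation, 100 s read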
OX1R antag-2: OX1R (human) antagonism; O43613; OX1R-expressing cells, FRET antagonist read-out; inhibition, % at 6.6 µM; 1.8% of 330,000 active; in the data active = inhibition mostly above about 38%, no sharp cut-off; inactive = mostly below about 40%;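 note: 0% = agonist challenge alone and 100% = reference antagonist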
OXTR agonist: agonists of human oxytocin receptor. P30559. CHO-OTR cells, Fluo-8 calcium fluorescence; normalized: DMSO 0%, oxytocin 100%. activation, % at 3 µM. 0.32% of 320,000 active. AID 2435;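 active = activation above the mean of all tested compounds plus 3 SD, cutoff set per screening run, cut at about 20% in these data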;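 note: peak over basal fluorescence ratio from a 100 s FLIPR kinetic read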
Active calls of the source: *.

SMILES	OX1R antag-1	CHO parental Ca	V1aR counter	OXTR potentiate	OX1R antag-2	OXTR agonist
Nc1c2c(nc3sc4c(c13)CCCC4)-c1ccccc1CC2	-7	-10	-1	-18	72*	-3
CCOc1cc2c(cc1OC)C(NC(=O)c1ccco1)CC2=O (configuration not stated)	-12	-12	1	-13	-2	2
O=C(CN1C(=O)C2C3C=CC(C3)C2C1=O)OCC(=O)c1ccccc1 (configuration not stated)	-7	-6	1	-2	12	0
CCOC(=O)c1nn(-c2ccc(C)c(C)c2)c(=O)c(C#N)c1C	-30	-18	-1	2	44*	-1
Cc1ccc(C(=O)Nc2ccccc2C(=O)O)cc1NC(=O)COc1c(C)cccc1C	-21	-8	0	-3	41*	-1
O=C1NC(=S)N/C1=C\c1cccc([N+](=O)[O-])c1	11	4	0	3	29	-1
COc1ccc(Cc2nc3ccc(C(=O)NC(C)Cc4ncccc4C)cc3o2)cc1OC (configuration not stated)	-30	-24	9	-7	18	6
COc1ccc(OC)c(Nc2cc3ccccc3c(=O)[nH]2)c1	-21	-11	2	0	68*	-1
COc1ccc(CCNC(=O)c2ccc3c(c2)N(Cc2ccc(F)cc2)CCS3)c(OC)c1	-12	-1	0	-8	46*	-1
COc1cc(C)c(C(=O)CSc2nnc(CNC(=O)c3ccco3)n2C)cc1C	-11	2	0	1	6	0
COc1cccc(NC(=O)Nc2cccn(Cc3ccccc3)c2=O)c1	-19	-19	4	-9	26	5
COc1cccc(NC(=O)CN(C)C(=O)CSc2nc3ccccc3s2)c1	9	-7	2	-14	54*	-1
Cn1c(Cn2c(=O)sc3ccccc32)nnc1SCc1ccccc1F	-15	43*	0	-1	13	-1
CCOC(=O)C1=C(N)Oc2cc(O)ccc2C1c1cccc([N+](=O)[O-])c1 (configuration not stated)	-9	-9	1	-2	18	-1
COC(=O)CCSc1cc(NCCOC(C)=O)c([N+](=O)[O-])c2nonc12	-5	2	0	1	53*	2
O=C(CNC(=O)c1ccccc1F)NCCc1ccccc1F	-5	6	0	-3	2	0
Cc1[nH]c2ccc(C(=O)OCC(=O)NC3(C#N)CCCCC3)cc2c1C	-22	-26	1	-8	28	3
COc1ccccc1CNC(=O)COC(=O)/C=C/c1ccc2ccccc2n1	-7	-23	0	-9	18	-1
Cc1csc(=O)n1CCC(=O)OCc1nnc(-c2ccccc2)o1	-17	-15	1	-5	5	0
COc1ccc(-c2cn3cc(Cl)ccc3n2)cc1OC	19	-19	-2	0	45*	-2
Cc1noc(C)c1CSCC(=O)OCc1nnc(-c2ccc([N+](=O)[O-])cc2)o1	1	-4	5	-10	47*	5
Cc1nn(-c2ccccc2)nc1C(=O)NN	-16	-7	-1	-4	12	-2
COc1cc2sc3cc(NCc4ccc(C)o4)ccc3c(=O)c2cc1OC	4	-18	0	1	45*	-2
O=C(O)CSc1nc2ccccc2s1	-11	9	0	-1	0	1
Cc1ccc(O)c(C(=O)c2cc(C#N)c(=O)n(-c3nccs3)c2)c1	30	30	54*	-15	7	66*
COc1ccc2ccccc2c1/C=N/NC(=O)c1sc(N)c(C#N)c1C	-9	-14	0	-3	40	-1
Cc1cccc(-c2ocnc2C(=O)Nc2ccccc2NC(=O)c2ccccn2)c1	-26	-12	0	-9	66*	0
